Laboratory results: ChEMBL document CHEMBL1671864, “First assessment in humans of the safety, tolerability, pharmacokinetics, and ex vivo pharmacodynamic antimalarial activity of the new artemisinin derivative artemisone” (Antimicrob Agents Chemother, 2008)

Experiments:
[1] = Half life in healthy human plasma at 40 mg, po administered as two 20 mg immediate release tablets daily for 3 days during 10 hrs overnight fasting state measured after 1 day; assay type: ADME, organism-based
Summary of the method: (§1)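 Healthy Caucasian males took tablets once daily for 3 days with 240 ml water after a 10-h fast. Heparinised blood was drawn predose and at 0.25–14 h after the first and last doses. Plasma parent drug and metabolites M1–M3 were measured by LC/MS-MS (MRM, deuterated internal standard). Noncompartmental analysis gave Cmax observed, t1/2 = 0.693/kel and MRT = AUMC/AUC. Values are geometric means.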

[2] = Apparent volume of distribution with respect to the bioavailability in healthy human at 80 mg, po administered as single immediate release tablets during 10 hrs overnight fasting state; assay type: ADME, organism-based; settings: in vivo, read-out: Vc/F
Summary of the method: (§2)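 Single ascending oral doses in healthy Caucasian men, given fasted (10-h overnight) with 240 ml water: 10, 20, 30 or 40 mg as oral solution, or 80 mg as IR tablets. Parent plasma levels by LC/MS-MS over 0.25–14 h. Noncompartmental analysis: kel by terminal-phase least-squares regression, AUC extrapolated to infinity, CL/F = dose/AUC, V/F = CL/F÷kel.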

[3] = Cmax in healthy human plasma at 40 mg, po administered as single ascending doses as solution during 10 hrs overnight fasting state; assay type: ADME, organism-based; design: dose 40 mg, route oral
Summary of the method: (§3)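 Healthy Caucasian male volunteers, single oral dose with 240 ml water after a 10-h overnight fast. Heparinised venous blood was drawn predose and at 0.25–14 h. Plasma was stored frozen. Parent drug and metabolites M1–M3 were measured by LC/MS-MS (MRM, deuterated internal standard). Noncompartmental analysis gave Cmax observed, t1/2 = 0.693/kel (terminal regression) and MRT = AUMC/AUC. Values are geometric means.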

[4] = system: Homo sapiens; experiment: Toxicity in healthy human assessed as occurrence of adverse event at 40 mg, po administered daily for 3 days as two 20-mg immediate-release tablets during 10 hrs overnight fasting state; assay type: organism-based; settings: in vivo
Summary of the method: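 3-day daily oral tablet dosing in healthy Caucasian men (8 active, 4 placebo per dose). Adverse events were collected by open questioning and spontaneous report. Severity was graded mild (daily activities unaffected), moderate (some interference) or severe (activities not completed).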

[5] = Apparent oral clearance in healthy human at 80 mg, po administered as single immediate release tablets during 10 hrs overnight fasting state; assay type: ADME, organism-based; settings: in vivo; summary of the method: as §2
[6] = Mean residence time in healthy human at 20 mg, po administered as single ascending doses as solution during 10 hrs overnight fasting state; assay type: ADME, organism-based; settings: in vivo; summary of the method: as §3
[7] = Apparent volume of distribution with respect to the bioavailability in healthy human at 40 mg, po administered as two 20 mg immediate release tablets daily for 3 days during 10 hrs overnight fasting state measured after 1 day; assay type: ADME, organism-based; settings: in vivo, read-out: Vc/F
Summary of the method: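 Healthy Caucasian males took 40 mg (2×20-mg IR tablets) or 80 mg (4 tablets) orally daily for 3 days after a 10-h fast. Plasma parent drug was measured by LC/MS-MS from predose to 14 h after the first and third doses. Noncompartmental analysis: AUC by log-linear trapezoid extrapolated via kel, CL/F = dose/AUC, V/F = CL/F÷kel, geometric means.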

[8] = Half life in healthy human plasma at 80 mg, po administered as four 20 mg immediate release tablets daily for 3 days during 10 hrs overnight fasting state measured after 1 day; assay type: ADME, organism-based; summary of the method: as §1
[9] = Tmax in healthy human plasma at 40 mg, po administered as two 20 mg immediate release tablets daily for 3 days during 10 hrs overnight fasting state measured after 3 day; assay type: ADME, organism-based
Summary of the method: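 Healthy Caucasian men (8 active, 4 placebo per dose) dosed with tablets daily for 3 days after 10-h fast. Lithium-heparin plasma sampled predose and 0.25–14 h after day-1 and day-3 doses, stored frozen. Parent and M1–M3 quantified by LC/MS-MS in positive-ion MRM. Tmax taken directly from observed individual data.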

C[C@H]1[C@H](N2CCS(=O)(=O)CC2)O[C@@H]2O[C@@]3(C)CC[C@H]4[C@H](C)CC[C@@H]1[C@@]24OO3 [ARTEMIFONE]
half-life [1]: 3.36 h
Vd/F [2]: 14.5 L/kg
Cmax [3]: 83 ng/mL
Activity [4]: Non-toxic
CL/F [5]: 4740 mL/min
MRT [6]: 1.79 h
Vd/F [7]: 12.8 L/kg
half-life [8]: 2.97 h
Tmax [9]: 1.13 h
